# INS-1E ATP HTS – preserves ATP levels in cytokine-treated INS-1E cells. INS-1E cytokine-induced death, ATP luminescence, 48 h; normalised: neutral wells 0, positive control 100. protection from cytokine-induced ATP loss, % at 10 µM. 20,000 tested, 0.1% active;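 active = mean replicate protection from cytokine-induced ATP loss at least 50% and at least 75% of replicates each reaching 50%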
#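 Assay system – rat INS-1E insulinoma cell line · Quantity – 8000 cells per well · Buffer or medium – RPMI without phenol red, 5% FBS · Schedule – 48 h co-treatment, 10 min post-lysis read · Technique – luminescent ATP assay (CellTiter-Glo)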
# A1 apoptosis 2 – blocks A1, raising caspase activity | MEF A1-2A-BIM cells, caspase-Glo luminescence, 3 h; percent of clofoctol response, DMSO zero | caspase activation, % (test concentration not listed) | 24,000 tested, under 10 active | AID 2465; in the data active = caspase activation above about 5.9%
#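 Material: mouse embryonic fibroblasts co-expressing A1 and BIM (A1-2A-BIM), primed for A1 dependence / Quantity: 2500 cells/well / Buffer or medium: RPMI-1640 growth medium with 10% FBS / Doses: 50 nL compound per well, pinned / Schedule: 3 h compound exposure at 37 °C / Signal: Caspase-Glo luminescence (DEVD substrate) / Measure: Caspase-3/7 activation, seen as rise in luminescence signal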
# T cruzi HTS – blocks T. cruzi growth inside host cells; intracellular Trypanosoma cruzi in host cells, plate reader; activity score (inhibition), % at 5.01 µM; 22,000 tested, 4.9% active; AID 651903; in the data active = activity score above about 55%;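 note: parasites and compound incubated about four days before reading; 0% = median of neutral control wells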
# * hit, by the source's call; ? = inconclusive; . = no result shown. The sample as a whole holds a higher share of hits than the screen did.
SMILES,INS-1E ATP HTS,A1 apoptosis 2,T cruzi HTS
C[C@H](CO)N1C[C@H](C)[C@H](CN(C)C(=O)NC2CCCCC2)Oc2ncc(-c3cccc(C(F)(F)F)c3)cc2C1=O,.,7.1*,?
C[C@H]1CN([C@@H](C)CO)C(=O)c2cc(NC(=O)Nc3cccc4ccccc34)ccc2O[C@H]1CN(C)Cc1ccc(Cl)c(Cl)c1,.,-1,48
CC(C)(C)OC(=O)NC1(/C=N/NC(=O)CCCCCC(=O)NO)CCCC1,.,0,.
C[C@H]1CN([C@@H](C)CO)C(=O)c2cccc(NC(=O)c3ccncc3)c2O[C@@H]1CN(C)Cc1ccc(Oc2ccccc2)cc1,-14,-1,78*
C[C@@H]1CN([C@H](C)CO)C(=O)c2cccc(NC(=O)C3CC3)c2O[C@@H]1CN(C)Cc1ccc(C(F)(F)F)cc1,-1,.,-17
C[C@@H]1CN([C@@H](C)CO)C(=O)c2cc(NC(=O)Cc3cn(C)c4ccccc34)ccc2O[C@@H]1CN(C)C(=O)Nc1ccc(C(F)(F)F)cc1,-6,.,8
C[C@@H]1CN([C@@H](C)CO)C(=O)c2cccc(NC(=O)C3CCCCC3)c2O[C@@H]1CN(C)S(=O)(=O)c1ccccc1,-2,.,57*
C[C@@H]1CN([C@@H](C)CO)C(=O)c2cc(NC(=O)Nc3ccc(C(F)(F)F)cc3)ccc2O[C@@H]1CN(C)Cc1ccc(C(F)(F)F)cc1,-62,0,52
C[C@@H]1CCCCO[C@@H](CN(C)Cc2ccc(C(F)(F)F)cc2)[C@@H](C)CN([C@@H](C)CO)C(=O)c2cc(NC(=O)Nc3ccc4c(c3)OCO4)ccc2O1,.,-1,.
C[C@@H]1CN([C@H](C)CO)C(=O)Cc2cc(NC(=O)Nc3cccc4ccccc34)ccc2O[C@H]1CN(C)Cc1ccc(Oc2ccccc2)cc1,-10,.,57*
O=C(CCCCC(=O)N/N=C/c1cccc(O)c1)NO,-1,.,-22
CC(C)(C)OC(=O)N1CCC[C@H]1/C=N/NC(=O)CCCCCCC(=O)Nc1ccccc1O,6,.,-3
C[C@@H]1CN([C@@H](C)CO)C(=O)c2cc(NS(C)(=O)=O)ccc2O[C@@H](C)CCCCO[C@H]1CN(C)S(=O)(=O)c1ccc(F)cc1,.,0,.
C[C@@H]1CN([C@H](C)CO)C(=O)c2cc(NS(=O)(=O)c3ccccc3)ccc2O[C@@H]1CN(C)Cc1ccc(Cl)c(Cl)c1,-2,.,-8
C[C@H]1CN([C@@H](C)CO)C(=O)Cc2cc(NC(=O)Nc3ccccc3)ccc2O[C@H]1CN(C)Cc1ccc2c(c1)OCO2,3,.,2
O=C1c2ccccc2C(=O)N1[C@@H]1CCCN(Cc2ccc(OCCO)cc2)C1,.,1,.
O=C(C1=C[C@H](c2ccc3c(c2)Cc2ccccc2-3)C[C@H](OCc2ccc(CO)cc2)O1)N1CCCCC1,.,1,.
C[C@@H]1CN([C@H](C)CO)C(=O)c2cccc(NC(=O)c3ccncc3)c2O[C@H]1CN(C)Cc1ccc(Cl)c(Cl)c1,1,-1,76*
C[C@@H]1CN([C@@H](C)CO)C(=O)Cc2cc(NC(=O)Nc3ccccc3)ccc2O[C@H]1CN(C)Cc1ccc(Oc2ccccc2)cc1,.,1,.
COc1ccc(CN(C)C[C@H]2Oc3ccc(NS(=O)(=O)c4ccc(OC)cc4)cc3CC(=O)N([C@H](C)CO)C[C@@H]2C)cc1,.,-1,.
C[C@@H]1CN([C@H](C)CO)C(=O)CCCn2cc(nn2)CO[C@H]1CN(C)Cc1ccc(C(=O)O)cc1,.,.,-27
C[C@H]1CN([C@@H](C)CO)C(=O)Cc2cc(NS(=O)(=O)c3ccc(F)cc3)ccc2O[C@@H]1CN(C)Cc1ccc(-c2ccccc2)cc1,-19,0,71*
CCOC(=O)[C@@H]1CCCCN1C(=O)C(=O)OC,.,1,.
Cc1noc(C)c1NC(=O)Nc1cccc2c1O[C@@H](CN(C)S(C)(=O)=O)[C@@H](C)CN([C@@H](C)CO)C2=O,-59,.,67*
CN(C)c1ccc(/C=N/NC(=O)CCCCC(=O)NO)cc1,33,0,11
C[C@H](CO)N1C[C@H](C)[C@@H](CN(C)Cc2ccc(-c3ccccc3)cc2)Oc2c(NC(=O)NC3CCCCC3)cccc2C1=O,-19,.,68*
Cc1cccc(CN(C)C[C@@H]2Oc3ncc(-c4ccccc4)cc3C(=O)N([C@H](C)CO)C[C@@H]2C)c1,.,0,29

# Screens (PubChem BioAssay)
